Measured values: ChEMBL document CHEMBL1155708, “Isoaurostatin, a novel topoisomerase inhibitor produced by Thermomonospora alba” (J Nat Prod, 2001)

Legend:
Ribonuclease pancreatic = target: T1, Ribonuclease pancreatic (Bos taurus, UniProt P61823); assay: Inhibition of bovine pancreas RNase A assessed as undigested supercoiled pBR322 DNA concentration
T1 sequence (P61823 whole entry): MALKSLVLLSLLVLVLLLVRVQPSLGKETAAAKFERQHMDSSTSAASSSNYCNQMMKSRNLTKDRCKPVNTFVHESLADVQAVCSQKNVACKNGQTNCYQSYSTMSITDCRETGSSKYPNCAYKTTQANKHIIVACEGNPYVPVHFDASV
In short: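 Restriction enzyme or nuclease activity followed as the remaining undigested supercoiled pBR322 DNA (or RNA) after reaction.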

DNA topoisomerase = target: T2, DNA topoisomerase (Bos taurus, UniProt A0JN73); assay: Inhibition calf thymus gland topoisomerase 1 assessed as conversion of supercoiled pBR322 DNA to relaxed form
T2 sequence (A0JN73 whole entry): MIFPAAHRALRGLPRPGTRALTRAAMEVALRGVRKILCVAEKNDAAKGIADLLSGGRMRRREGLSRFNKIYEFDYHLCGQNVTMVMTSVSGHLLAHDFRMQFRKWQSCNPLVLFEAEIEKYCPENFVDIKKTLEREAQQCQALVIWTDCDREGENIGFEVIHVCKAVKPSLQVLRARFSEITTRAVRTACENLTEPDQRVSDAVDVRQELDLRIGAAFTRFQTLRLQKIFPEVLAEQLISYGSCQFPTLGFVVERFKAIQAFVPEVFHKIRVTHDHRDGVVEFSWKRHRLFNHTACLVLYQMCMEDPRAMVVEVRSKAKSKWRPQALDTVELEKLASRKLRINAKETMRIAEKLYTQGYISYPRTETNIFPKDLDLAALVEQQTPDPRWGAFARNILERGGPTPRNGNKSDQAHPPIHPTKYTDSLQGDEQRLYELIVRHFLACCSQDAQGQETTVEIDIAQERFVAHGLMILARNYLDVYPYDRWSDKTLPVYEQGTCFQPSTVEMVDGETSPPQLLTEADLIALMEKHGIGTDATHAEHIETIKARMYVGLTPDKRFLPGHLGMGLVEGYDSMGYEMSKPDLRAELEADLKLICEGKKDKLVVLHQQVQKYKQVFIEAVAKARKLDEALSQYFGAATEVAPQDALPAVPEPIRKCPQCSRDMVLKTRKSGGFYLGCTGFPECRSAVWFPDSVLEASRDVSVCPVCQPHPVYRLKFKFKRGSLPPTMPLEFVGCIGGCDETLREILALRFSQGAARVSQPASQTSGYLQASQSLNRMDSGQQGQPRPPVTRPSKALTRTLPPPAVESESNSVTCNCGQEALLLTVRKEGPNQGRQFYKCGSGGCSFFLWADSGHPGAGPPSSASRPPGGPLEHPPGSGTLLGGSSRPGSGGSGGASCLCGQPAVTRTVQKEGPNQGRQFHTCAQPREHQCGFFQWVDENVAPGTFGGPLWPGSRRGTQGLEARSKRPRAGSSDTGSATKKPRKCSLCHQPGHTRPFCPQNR

DNA topoisomerase 1 [1] = target: T3, DNA topoisomerase 1 (Chlorocebus aethiops, UniProt Q7YR26); assay: Inhibition topoisomerase 1 in african green monkey Vero cells assessed as conversion of supercoiled pBR322 DNA to relaxed form; format: cell-based, Chlorocebus sabaeus
T3 sequence (Q7YR26 whole entry): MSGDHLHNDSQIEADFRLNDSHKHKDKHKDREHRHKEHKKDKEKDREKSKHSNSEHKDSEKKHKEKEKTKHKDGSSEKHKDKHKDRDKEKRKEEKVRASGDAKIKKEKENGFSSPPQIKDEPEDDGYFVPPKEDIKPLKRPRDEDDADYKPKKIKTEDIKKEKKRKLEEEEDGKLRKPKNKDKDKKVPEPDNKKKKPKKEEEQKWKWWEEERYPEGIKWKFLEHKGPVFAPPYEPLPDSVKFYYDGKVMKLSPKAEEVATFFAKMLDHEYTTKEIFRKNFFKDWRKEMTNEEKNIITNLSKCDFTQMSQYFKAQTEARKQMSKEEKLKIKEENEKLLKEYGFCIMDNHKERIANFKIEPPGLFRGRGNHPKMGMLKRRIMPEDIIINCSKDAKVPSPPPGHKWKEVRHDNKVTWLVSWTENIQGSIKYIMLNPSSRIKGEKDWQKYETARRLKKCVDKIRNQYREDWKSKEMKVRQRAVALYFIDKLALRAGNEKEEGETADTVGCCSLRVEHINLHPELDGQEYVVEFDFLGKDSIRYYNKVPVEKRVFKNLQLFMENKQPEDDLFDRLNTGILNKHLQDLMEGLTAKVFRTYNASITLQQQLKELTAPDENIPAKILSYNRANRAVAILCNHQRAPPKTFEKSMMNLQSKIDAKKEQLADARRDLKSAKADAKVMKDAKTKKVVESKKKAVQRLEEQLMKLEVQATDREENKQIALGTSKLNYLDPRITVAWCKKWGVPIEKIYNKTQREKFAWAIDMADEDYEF
In short: (§1)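 Enzyme source: Vero or NIH3T3 cells cultured 5 days, washed in PBS and pelleted (1 × 10^6 cells). Lysed 30 min on ice in 200 µL buffer (10 mM Tris-HCl pH 7.5, MgCl2, EGTA, AEBSF, β-mercaptoethanol, 0.5% CHAPS, 10% glycerin); the cleared supernatant relaxed supercoiled pBR322. Gel densitometry; IC50 is the amount halving activity.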

[2] = target: Telomerase reverse transcriptase (Homo sapiens, UniProt O14746); assay: Inhibition of telomerase from human COLO201 cell
Chain of Telomerase reverse transcriptase (O14746 whole entry): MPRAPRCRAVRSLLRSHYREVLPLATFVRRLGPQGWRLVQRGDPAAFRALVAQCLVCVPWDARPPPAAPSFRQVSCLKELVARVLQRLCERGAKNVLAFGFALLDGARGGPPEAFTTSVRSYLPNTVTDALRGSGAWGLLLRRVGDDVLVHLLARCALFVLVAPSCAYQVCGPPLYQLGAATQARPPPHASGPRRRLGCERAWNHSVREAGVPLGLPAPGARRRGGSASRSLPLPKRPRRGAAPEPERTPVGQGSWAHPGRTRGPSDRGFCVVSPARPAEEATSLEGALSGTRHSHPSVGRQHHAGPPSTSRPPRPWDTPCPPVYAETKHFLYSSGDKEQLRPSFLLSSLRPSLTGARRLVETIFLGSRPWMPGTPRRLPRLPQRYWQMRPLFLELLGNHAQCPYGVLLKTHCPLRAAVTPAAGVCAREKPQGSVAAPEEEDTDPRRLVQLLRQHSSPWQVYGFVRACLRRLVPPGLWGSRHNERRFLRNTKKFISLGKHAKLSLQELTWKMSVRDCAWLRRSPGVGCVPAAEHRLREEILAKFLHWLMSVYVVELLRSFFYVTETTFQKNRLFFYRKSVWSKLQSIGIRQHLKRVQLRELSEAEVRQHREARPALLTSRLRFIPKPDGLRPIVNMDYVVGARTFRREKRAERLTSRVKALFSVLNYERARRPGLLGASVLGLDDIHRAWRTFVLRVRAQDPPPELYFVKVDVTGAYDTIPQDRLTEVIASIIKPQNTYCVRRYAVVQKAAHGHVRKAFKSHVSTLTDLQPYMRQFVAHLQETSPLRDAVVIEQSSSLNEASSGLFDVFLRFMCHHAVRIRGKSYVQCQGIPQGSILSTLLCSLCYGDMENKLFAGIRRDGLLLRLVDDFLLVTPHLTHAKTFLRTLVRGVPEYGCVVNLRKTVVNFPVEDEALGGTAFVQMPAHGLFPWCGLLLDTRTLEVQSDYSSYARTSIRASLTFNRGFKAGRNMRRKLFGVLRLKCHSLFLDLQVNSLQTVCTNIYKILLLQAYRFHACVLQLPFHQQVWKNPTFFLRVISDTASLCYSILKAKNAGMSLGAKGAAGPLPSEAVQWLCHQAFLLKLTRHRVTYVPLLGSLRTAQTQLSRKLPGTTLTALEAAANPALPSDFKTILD

DNA topoisomerase 1 [3] = target: T4, DNA topoisomerase 1 (Mus musculus, UniProt Q04750); assay: Inhibition topoisomerase 1 in mouse NIH/3T3 cells assessed as conversion of supercoiled pBR322 DNA to relaxed form; format: cell-based, NIH3T3; in short: as §1
T4 sequence (Q04750 whole entry): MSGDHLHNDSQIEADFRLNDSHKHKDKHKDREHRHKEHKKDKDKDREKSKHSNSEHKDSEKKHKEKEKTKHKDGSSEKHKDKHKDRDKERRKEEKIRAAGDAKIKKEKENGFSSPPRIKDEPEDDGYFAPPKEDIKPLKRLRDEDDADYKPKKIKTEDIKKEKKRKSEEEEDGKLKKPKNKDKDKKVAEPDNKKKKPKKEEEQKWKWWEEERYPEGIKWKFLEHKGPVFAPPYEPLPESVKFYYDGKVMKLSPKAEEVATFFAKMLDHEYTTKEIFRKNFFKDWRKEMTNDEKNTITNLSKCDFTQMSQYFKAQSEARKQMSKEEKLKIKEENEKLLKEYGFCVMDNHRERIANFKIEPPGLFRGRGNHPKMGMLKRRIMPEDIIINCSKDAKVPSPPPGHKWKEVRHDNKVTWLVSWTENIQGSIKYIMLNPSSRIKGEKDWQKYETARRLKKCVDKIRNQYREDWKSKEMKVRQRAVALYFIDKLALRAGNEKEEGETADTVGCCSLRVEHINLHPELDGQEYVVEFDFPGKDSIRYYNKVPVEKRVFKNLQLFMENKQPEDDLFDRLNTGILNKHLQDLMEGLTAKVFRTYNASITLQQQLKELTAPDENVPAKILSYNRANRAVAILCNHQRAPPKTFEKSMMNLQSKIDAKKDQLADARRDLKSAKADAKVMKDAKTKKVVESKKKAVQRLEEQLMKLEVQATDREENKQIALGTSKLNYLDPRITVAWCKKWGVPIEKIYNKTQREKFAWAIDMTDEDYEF

Row | SMILES | IC50 (Ribonuclease pancreatic) [µM] | IC50 (DNA topoisomerase) [µM] | IC50 (DNA topoisomerase 1 [1]) [µM] | IC50 [2] [µM] | IC50 (DNA topoisomerase 1 [3]) [µM]
1 | CC[C@@]1(O)C(=O)OCc2c1cc1n(c2=O)Cc2cc3ccccc3nc2-1 [CAMPTOTHECIN] | > 300 | 17 | 27 | > 300 | 12
2 | COc1cccc2c1C(=O)c1c(O)c3c(c(O)c1C2=O)C[C@@](O)(C(=O)CO)C[C@@H]3O[C@H]1C[C@H](N)[C@H](O)[C@H](C)O1 [DOXORUBICIN] | 25 | > 200 | > 200 | 73 | > 200
3 | O=C1Oc2cc(O)ccc2/C1=C\c1ccc(O)cc1 [ISOAUROSTATIN] | > 400 | 307 | > 400 | > 400 | > 400
4 | C=C1NC(=O)C(C)C(CCC(C)C(=O)/C=C/C(C)=C/CC(C)CCCCCCC)OC(=O)[C@H](CC(OS(=O)(=O)O)C(N)=O)NC(=O)[C@@H](C)CNC1=O (stereo not given in full) [TOPOSTATIN] | > 250 | 17 | 17 | > 250 | 47
